Laboratory results from ChEMBL document CHEMBL4184148 (Bioorg Med Chem Lett, 2017).

What was measured:
[1] = molecular target: Tyrosine-protein kinase CSK (Homo sapiens) (UniProt P41240); assay: Binding affinity to wild-type human full length CSK (M1 to L450 residues) expressed in Escherichia coli BL21 at 1 uM by Kinomescan method relative to control
How it was run: (§1)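 Run as one kinome-wide competition binding panel with each compound at a single fixed concentration. Results were plotted as a kinome-wide selectivity map.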

[2] = molecular target: Ribosomal protein S6 kinase alpha-1 (Homo sapiens) (UniProt Q15418); assay: Binding affinity to wild-type human partial length N-terminal RSK1 Kinase domain 1 (M1 to E388 residues) expressed in Escherichia coli BL21 at 1 uM by Kinomescan method relative to control
[3] = molecular target: 1-phosphatidylinositol 3-phosphate 5-kinase (Homo sapiens) (UniProt Q9Y2I7); assay: Binding affinity to wild-type human partial length PIKFYVE (F1512 to C2098 residues) expressed in HEK293 cells at 1 uM by Kinomescan method relative to control; assay type: cell-based
[4] = molecular target: Rhodopsin kinase GRK7 (Homo sapiens) (UniProt Q8WTQ7); assay: Binding affinity to wild-type human full length GRK7 (M1 to L553 residues) expressed in HEK293 cells at 1 uM by Kinomescan method relative to control; assay type: cell-based; how it was run: as §1
[5] = molecular target: Macrophage colony-stimulating factor 1 receptor (Homo sapiens) (UniProt P07333); assay: Binding affinity to wild-type human partial length CSF1R (I564 to S939 residues) expressed in Escherichia coli BL21 at 1 uM by Kinomescan method relative to control
[6] = system: Phosphatidylinositol 4,5-bisphosphate 3-kinase catalytic subunit alpha isoform (Homo sapiens), P42336 [C420R]; assay: Binding affinity to human partial length PIK3CA C420R mutant (R108 to N1068 residues) expressed in HEK293 cells at 1 uM by Kinomescan method relative to control; assay type: cell-based
[7] = molecular target: Atypical kinase COQ8B, mitochondrial (Homo sapiens) (UniProt Q96D53); assay: Binding affinity to wild-type human full length ADCK4 (M1 to S544 residues) expressed in Escherichia coli BL21 at 1 uM by Kinomescan method relative to control
[8] = molecular target: Cytoplasmic tyrosine-protein kinase BMX (Homo sapiens) (UniProt P51813); assay: Binding affinity to wild-type human full length BMX (M1 to H675 residues) expressed in Escherichia coli BL21 at 1 uM by Kinomescan method relative to control
[9] = molecular target: Ephrin type-A receptor 7 (Homo sapiens) (UniProt Q15375); assay: Binding affinity to wild-type human partial length EPHA7 (Y608 to S912 residues) expressed in Escherichia coli BL21 at 1 uM by Kinomescan method relative to control
[10] = molecular target: Phosphatidylinositol 4,5-bisphosphate 3-kinase catalytic subunit delta isoform (Homo sapiens) (UniProt O00329); assay: Binding affinity to wild-type human partial length PIK3CD (R108 to Q1044 residues) expressed in HEK293 cells at 1 uM by Kinomescan method relative to control; assay type: cell-based
[11] = molecular target: Serine/threonine-protein kinase Nek3 (Homo sapiens) (UniProt P51956); assay: Binding affinity to wild-type human full length NEK3 (M1 to R506 residues) expressed in HEK293 cells at 1 uM by Kinomescan method relative to control; assay type: cell-based
How it was run: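 Kinome-wide competition binding panel run by an outside provider, with each compound tested at a single concentration. Activity is read against the kinase panel.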

[12] = molecular target: STE20/SPS1-related proline-alanine-rich protein kinase (Homo sapiens) (UniProt Q9UEW8); assay: Binding affinity to wild-type human partial length STK39 (P43 to I357 residues) expressed in HEK293 cells at 1 uM by Kinomescan method relative to control; assay type: cell-based
[13] = molecular target: Mitogen-activated protein kinase kinase kinase 2 (Homo sapiens) (UniProt Q9Y2U5); assay: Binding affinity to wild-type human partial length MAP3K2 (S315 to H619 residues) expressed in HEK293 cells at 1 uM by Kinomescan method relative to control; assay type: cell-based
[14] = molecular target: Cyclin-dependent kinase 4 (Homo sapiens) (UniProt P11802); assay: Binding affinity to wild-type human full length CDK4 (M1 to E303 residues) expressed in HEK293 cells at 1 uM by Kinomescan method relative to control; assay type: cell-based
[15] = molecular target: Tyrosine-protein kinase Fgr (Homo sapiens) (UniProt P09769); assay: Binding affinity to wild-type human partial length FGR (L233 to T529 residues) expressed in Escherichia coli BL21 at 1 uM by Kinomescan method relative to control
[16] = molecular target: Mitogen-activated protein kinase kinase kinase 4 (Homo sapiens) (UniProt Q9Y6R4); assay: Binding affinity to wild-type human partial length MAP3K4 (G1319 to E1608 residues) expressed in Escherichia coli BL21 at 1 uM by Kinomescan method relative to control
[17] = molecular target: Mitogen-activated protein kinase kinase kinase 10 (Homo sapiens) (UniProt Q02779); assay: Binding affinity to wild-type human partial length MLK2 (V52 to W380 residues) expressed in Escherichia coli BL21 at 1 uM by Kinomescan method relative to control
[18] = molecular target: Mitogen-activated protein kinase kinase kinase 9 (Homo sapiens) (UniProt P80192); assay: Binding affinity to wild-type human partial length MLK1 (V88 to W426 residues) expressed in Escherichia coli BL21 at 1 uM by Kinomescan method relative to control
[19] = molecular target: Phosphatidylinositol 4-phosphate 5-kinase type-1 gamma (Homo sapiens) (UniProt O60331); assay: Binding affinity to wild-type human partial length PIP5K1C (M1 to T668 residues) expressed in HEK293 cells at 1 uM by Kinomescan method relative to control; assay type: cell-based
[20] = system: Epidermal growth factor receptor (Homo sapiens), P00533 [T790M]; assay: Binding affinity to human partial length EGFR T790M mutant (R669 to G1022 residues) expressed in HEK293 cells at 1 uM by Kinomescan method relative to control; assay type: cell-based
[21] = system: Tyrosine-protein kinase ABL1 (Homo sapiens), P00519 [H396P]; assay: Binding affinity to human non-phosphorylated ABL1 H396P mutant (S229 to K512 residues) expressed in HEK293 cells at 1 uM by Kinomescan method relative to control; assay type: cell-based
[22] = molecular target: Bone morphogenetic protein receptor type-1A (Homo sapiens) (UniProt P36894); assay: Binding affinity to wild-type human partial length BMPR1A (Q214 to I532 residues) expressed in Escherichia coli BL21 at 1 uM by Kinomescan method relative to control
[23] = molecular target: Ribosomal protein S6 kinase beta-1 (Homo sapiens) (UniProt P23443); assay: Binding affinity to wild-type human partial length S6K1 (M1 to S421 residues) expressed in HEK293 cells at 1 uM by Kinomescan method relative to control; assay type: cell-based
[24] = molecular target: Tyrosine-protein kinase Srms (Homo sapiens) (UniProt Q9H3Y6); assay: Binding affinity to wild-type human partial length SRMS (L208 to P488 residues) expressed in HEK293 cells at 1 uM by Kinomescan method relative to control; assay type: cell-based
[25] = system: Tyrosine-protein kinase ABL1 (Homo sapiens), P00519 [F317L]; assay: Binding affinity to human non-phosphorylated ABL1 F317L mutant (S229 to K512 residues) expressed in HEK293 cells at 1 uM by Kinomescan method relative to control; assay type: cell-based

Tyrosine-protein kinase Fgr (Homo sapiens), sequence (P09769 2-529 limits assumed): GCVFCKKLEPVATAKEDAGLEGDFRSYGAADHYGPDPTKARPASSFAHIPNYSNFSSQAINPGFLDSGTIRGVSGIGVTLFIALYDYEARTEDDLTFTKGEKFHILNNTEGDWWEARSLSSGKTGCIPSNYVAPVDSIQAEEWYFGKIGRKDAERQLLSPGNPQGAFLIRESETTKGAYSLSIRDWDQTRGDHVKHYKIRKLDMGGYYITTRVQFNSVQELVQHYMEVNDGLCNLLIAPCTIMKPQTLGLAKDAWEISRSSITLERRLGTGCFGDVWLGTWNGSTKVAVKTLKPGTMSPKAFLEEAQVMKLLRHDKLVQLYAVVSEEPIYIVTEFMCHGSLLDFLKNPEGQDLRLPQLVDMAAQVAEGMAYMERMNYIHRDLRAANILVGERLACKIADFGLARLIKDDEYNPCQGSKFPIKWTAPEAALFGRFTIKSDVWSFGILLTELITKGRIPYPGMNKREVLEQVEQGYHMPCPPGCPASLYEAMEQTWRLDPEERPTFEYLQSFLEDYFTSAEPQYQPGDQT
Mitogen-activated protein kinase kinase kinase 9 (Homo sapiens), sequence (P80192 whole entry, looked up, the tested form may be a part): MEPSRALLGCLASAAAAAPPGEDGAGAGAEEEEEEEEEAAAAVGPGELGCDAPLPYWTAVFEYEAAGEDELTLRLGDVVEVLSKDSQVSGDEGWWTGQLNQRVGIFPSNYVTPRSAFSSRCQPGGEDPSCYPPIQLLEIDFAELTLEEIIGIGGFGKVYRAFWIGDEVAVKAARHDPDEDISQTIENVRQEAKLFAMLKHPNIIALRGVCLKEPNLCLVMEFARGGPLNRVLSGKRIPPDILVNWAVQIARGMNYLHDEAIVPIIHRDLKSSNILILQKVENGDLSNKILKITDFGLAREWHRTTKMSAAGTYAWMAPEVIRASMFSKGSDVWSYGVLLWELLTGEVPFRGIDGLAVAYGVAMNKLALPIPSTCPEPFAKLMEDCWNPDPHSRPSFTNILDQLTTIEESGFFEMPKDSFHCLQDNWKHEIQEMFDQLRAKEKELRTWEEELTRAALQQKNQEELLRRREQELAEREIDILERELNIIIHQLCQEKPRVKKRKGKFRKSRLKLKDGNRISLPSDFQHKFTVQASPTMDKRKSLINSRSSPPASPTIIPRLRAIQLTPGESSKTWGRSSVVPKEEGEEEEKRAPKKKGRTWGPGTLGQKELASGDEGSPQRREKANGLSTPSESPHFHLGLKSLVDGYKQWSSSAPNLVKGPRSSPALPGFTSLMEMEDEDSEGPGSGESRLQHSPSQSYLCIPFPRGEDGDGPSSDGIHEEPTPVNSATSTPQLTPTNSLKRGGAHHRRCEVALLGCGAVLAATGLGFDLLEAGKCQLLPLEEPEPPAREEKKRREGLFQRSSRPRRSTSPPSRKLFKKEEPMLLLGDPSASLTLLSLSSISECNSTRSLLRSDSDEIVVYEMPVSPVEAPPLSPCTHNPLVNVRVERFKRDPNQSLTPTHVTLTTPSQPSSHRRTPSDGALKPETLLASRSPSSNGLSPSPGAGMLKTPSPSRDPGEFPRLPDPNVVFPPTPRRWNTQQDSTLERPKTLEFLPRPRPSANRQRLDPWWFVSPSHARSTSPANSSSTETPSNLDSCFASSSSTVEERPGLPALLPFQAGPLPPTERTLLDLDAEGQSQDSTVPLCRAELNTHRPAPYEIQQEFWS
Tyrosine-protein kinase CSK (Homo sapiens), sequence (P41240 2-450 limits assumed): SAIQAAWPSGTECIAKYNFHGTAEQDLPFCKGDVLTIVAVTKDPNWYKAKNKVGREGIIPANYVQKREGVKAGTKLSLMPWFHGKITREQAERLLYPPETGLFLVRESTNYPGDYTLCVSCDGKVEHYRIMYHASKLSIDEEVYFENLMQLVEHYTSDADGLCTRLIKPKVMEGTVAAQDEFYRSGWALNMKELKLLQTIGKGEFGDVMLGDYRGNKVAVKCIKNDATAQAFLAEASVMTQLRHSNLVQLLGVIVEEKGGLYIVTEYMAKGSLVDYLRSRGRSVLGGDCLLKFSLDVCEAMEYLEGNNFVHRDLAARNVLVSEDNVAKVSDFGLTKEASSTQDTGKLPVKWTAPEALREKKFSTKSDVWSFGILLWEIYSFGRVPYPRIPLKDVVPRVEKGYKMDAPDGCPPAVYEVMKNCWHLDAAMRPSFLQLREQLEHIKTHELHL
Tyrosine-protein kinase Srms (Homo sapiens), sequence (Q9H3Y6 whole entry, the tested form may be a part): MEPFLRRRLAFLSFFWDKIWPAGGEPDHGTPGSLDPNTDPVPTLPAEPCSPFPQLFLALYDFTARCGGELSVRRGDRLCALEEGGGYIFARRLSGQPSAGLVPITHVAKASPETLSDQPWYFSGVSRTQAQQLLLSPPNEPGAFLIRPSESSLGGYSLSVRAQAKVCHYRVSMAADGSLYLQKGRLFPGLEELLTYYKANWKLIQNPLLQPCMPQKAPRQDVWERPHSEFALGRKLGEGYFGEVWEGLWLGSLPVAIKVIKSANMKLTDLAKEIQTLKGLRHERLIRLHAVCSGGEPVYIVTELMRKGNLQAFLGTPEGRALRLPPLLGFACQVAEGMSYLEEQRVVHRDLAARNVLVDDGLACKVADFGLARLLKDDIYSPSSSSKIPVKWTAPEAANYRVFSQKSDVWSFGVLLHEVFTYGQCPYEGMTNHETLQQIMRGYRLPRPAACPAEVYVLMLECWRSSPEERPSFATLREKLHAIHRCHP
Serine/threonine-protein kinase Nek3 (Homo sapiens), sequence (P51956 whole entry, the tested form may be a part): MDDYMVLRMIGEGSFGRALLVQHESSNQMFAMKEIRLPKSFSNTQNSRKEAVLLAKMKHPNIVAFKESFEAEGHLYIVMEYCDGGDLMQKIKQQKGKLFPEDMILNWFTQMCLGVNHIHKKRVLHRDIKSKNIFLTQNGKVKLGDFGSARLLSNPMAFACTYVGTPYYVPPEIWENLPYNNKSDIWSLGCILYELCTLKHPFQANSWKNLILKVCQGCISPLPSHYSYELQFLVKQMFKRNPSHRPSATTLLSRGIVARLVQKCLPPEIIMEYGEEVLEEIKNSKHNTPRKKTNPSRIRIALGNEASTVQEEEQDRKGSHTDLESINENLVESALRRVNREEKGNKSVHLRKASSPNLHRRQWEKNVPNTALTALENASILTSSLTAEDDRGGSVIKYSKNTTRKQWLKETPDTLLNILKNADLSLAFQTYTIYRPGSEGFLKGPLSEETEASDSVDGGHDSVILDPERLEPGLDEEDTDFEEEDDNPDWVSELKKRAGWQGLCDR
Phosphatidylinositol 4,5-bisphosphate 3-kinase catalytic subunit alpha isoform (Homo sapiens), P42336 [C420R], sequence (P42336 whole entry C420R, the tested form may be a part, canonical isoform): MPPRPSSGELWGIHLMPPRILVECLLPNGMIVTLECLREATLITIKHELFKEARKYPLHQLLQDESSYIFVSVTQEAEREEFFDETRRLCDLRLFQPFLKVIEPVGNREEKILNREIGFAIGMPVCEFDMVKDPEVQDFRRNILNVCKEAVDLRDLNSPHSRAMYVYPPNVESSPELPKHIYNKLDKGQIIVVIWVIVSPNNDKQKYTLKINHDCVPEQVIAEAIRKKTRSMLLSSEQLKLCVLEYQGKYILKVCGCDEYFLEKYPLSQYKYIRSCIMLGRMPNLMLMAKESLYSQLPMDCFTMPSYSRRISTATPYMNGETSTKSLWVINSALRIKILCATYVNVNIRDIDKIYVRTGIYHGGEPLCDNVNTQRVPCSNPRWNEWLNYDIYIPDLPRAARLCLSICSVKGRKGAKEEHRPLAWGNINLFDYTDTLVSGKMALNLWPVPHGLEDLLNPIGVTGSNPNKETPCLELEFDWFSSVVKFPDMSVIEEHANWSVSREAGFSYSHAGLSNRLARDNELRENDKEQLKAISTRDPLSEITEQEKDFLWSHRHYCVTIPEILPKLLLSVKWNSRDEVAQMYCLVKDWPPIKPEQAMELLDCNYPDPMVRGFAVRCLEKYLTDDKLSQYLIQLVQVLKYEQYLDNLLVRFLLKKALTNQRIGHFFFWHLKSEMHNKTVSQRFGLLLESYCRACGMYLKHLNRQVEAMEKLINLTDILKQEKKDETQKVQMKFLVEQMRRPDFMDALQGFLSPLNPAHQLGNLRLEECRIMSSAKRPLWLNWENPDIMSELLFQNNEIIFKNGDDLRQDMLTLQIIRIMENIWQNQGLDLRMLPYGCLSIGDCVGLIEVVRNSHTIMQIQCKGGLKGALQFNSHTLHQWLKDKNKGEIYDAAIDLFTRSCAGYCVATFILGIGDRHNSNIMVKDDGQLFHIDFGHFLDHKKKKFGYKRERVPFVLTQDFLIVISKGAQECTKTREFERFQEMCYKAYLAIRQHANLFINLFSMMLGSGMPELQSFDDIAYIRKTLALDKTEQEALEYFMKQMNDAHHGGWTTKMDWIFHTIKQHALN
Bone morphogenetic protein receptor type-1A (Homo sapiens), sequence (P36894 whole entry, the tested form may be a part): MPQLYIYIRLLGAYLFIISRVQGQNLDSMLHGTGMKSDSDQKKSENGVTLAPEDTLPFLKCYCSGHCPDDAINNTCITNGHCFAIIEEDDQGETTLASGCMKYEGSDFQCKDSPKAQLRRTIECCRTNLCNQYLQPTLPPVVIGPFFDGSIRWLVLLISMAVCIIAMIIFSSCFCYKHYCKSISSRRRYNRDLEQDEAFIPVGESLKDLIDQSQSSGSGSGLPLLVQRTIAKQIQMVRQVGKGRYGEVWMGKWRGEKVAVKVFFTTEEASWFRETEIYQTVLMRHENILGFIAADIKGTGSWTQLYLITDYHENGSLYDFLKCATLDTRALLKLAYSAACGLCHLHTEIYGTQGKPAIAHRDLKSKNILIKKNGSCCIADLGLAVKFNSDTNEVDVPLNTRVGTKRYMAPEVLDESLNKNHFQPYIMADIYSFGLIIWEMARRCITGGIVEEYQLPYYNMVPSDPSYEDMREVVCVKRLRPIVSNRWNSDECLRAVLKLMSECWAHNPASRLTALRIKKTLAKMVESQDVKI
Cyclin-dependent kinase 4 (Homo sapiens), sequence (P11802 whole entry, the tested form may be a part): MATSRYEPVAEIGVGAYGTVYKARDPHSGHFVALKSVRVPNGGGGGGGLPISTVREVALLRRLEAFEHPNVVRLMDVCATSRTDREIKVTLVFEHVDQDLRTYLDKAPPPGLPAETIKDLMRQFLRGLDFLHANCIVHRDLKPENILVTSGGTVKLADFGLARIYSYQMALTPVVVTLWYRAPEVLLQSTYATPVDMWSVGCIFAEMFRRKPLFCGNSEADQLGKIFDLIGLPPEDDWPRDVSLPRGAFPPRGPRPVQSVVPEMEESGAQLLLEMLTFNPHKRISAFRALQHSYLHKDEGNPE

Structure (SMILES)	Activity [1]	Activity [2]	Activity [3]	Activity [4]	Activity [5]	Activity [6]	Activity [7]	Activity [8]	Activity [9]	Activity [10]	Activity [11]	Activity [12]	Activity [13]	Activity [14]	Activity [15]	Activity [16]	Activity [17]	Activity [18]	Activity [19]	Activity [20]	further results
CCC(=O)Nc1ccc(C(=O)Nc2ccc(Nc3ncc4c(n3)N(C)c3ccc(C)cc3C(=O)N4C)cc2)cc1	93%	94%	98%	87%	87%	89%	100%	90%	86%	75%	70%	73%	66%	89%	96%	100%	74%	88%	88%	78%	Activity [21]: 62%; Activity [22]: 100%; Activity [23]: 100%; Activity [24]: 89%; Activity [25]: 72%
C=CC(=O)Nc1ccc(C(=O)Nc2ccc(Nc3ncc4c(n3)N(C)c3ccc(C)cc3C(=O)N4C)cc2)cc1	84%	100%	100%	93%	100%	58%	100%	99%	94%	55%	84%	88%	85%	100%	93%	100%	82%	100%	98%	79%	Activity [21]: 84%; Activity [22]: 82%; Activity [23]: 91%; Activity [24]: 73%; Activity [25]: 90%
